# Source: ChEMBL document CHEMBL4014347, “Targeting Mycolic Acid Transport by Indole-2-carboxamides for the Treatment of Mycobacterium abscessus Infections” (J Med Chem, 2017)
# Calls of active or inactive are those of the source. The calls are words filed in the database; no cut-off is given here.
# Tests used:
# [1] = Selectivity index, ratio of IC50 for African green monkey Vero cells to MIC for Mycobacterium abscessus CIP104536; assay type: toxicity; settings: read-out: Selectivity Index
# [2] = tested on: Mycobacteroides abscessus; test: Antibacterial activity against CF patient derived Mycobacterium abscessus subsp. abscessus isolate 2524 rough variant after 3 to 5 days by two fold serial dilution method; assay type: functional
# How it was run: (§1)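 Broth microdilution in cation-adjusted Mueller−Hinton broth per CLSI; inoculum 5 × 10^6 CFU/mL of exponential-phase bacteria; two-fold serial dilutions, solvent-only wells as control; 30 °C for 3−5 days; MIC read visually and confirmed by absorbance at 560 nm; triplicate on three independent occasions.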
# [3] = tested on: Mycobacteroides abscessus; test: Antibacterial activity against non CF patient derived Mycobacterium abscessus subsp. abscessus isolate 3022 rough variant after 3 to 5 days by two fold serial dilution method; assay type: functional; how it was run: as §1
# [4] = tested on: Mycobacteroides abscessus; test: Antibacterial activity against CF patient derived Mycobacterium abscessus subsp. abscessus smooth variant after 3 to 5 days by two fold serial dilution method; assay type: functional; how it was run: as §1
# [5] = tested on: Mycobacteroides abscessus; test: Antibacterial activity against Addison's disease patient derived Mycobacterium abscessus subsp. massiliense isolate CIP108297 rough variant after 3 to 5 days by two fold serial dilution method; assay type: functional; how it was run: as §1
# [6] = tested on: Mycobacteroides abscessus; test: Antibacterial activity against Addison's disease patient derived Mycobacterium abscessus subsp. massiliense isolate CIP108297 smooth variant after 3 to 5 days by two fold serial dilution method; assay type: functional; how it was run: as §1
# [7] = tested on: Mycobacteroides abscessus; test: Antibacterial activity against CF patient derived Mycobacterium abscessus subsp. massiliense isolate 212 smooth variant after 3 to 5 days by two fold serial dilution method; assay type: functional; how it was run: as §1
# [8] = Antibacterial activity against non CF patient derived Mycobacterium abscessus subsp. bolletii isolate 19 rough variant after 3 to 5 days by two fold serial dilution method; assay type: functional; settings: Mycobacteroides abscessus; how it was run: as §1
# [9] = Antibacterial activity against non CF patient derived Mycobacterium abscessus subsp. bolletii isolate 17 smooth variant after 3 to 5 days by two fold serial dilution method; assay type: functional; settings: Mycobacteroides abscessus; how it was run: as §1
# [10] = Antibacterial activity against CF patient derived Mycobacterium abscessus subsp. bolletii isolate 116 smooth variant after 3 to 5 days by two fold serial dilution method; assay type: functional; settings: Mycobacteroides abscessus; how it was run: as §1
# [11] = tested on: Mycobacteroides abscessus; test: Antibacterial activity against Mycobacterium abscessus CIP104536 smooth variant infected in PMA activated THP-1 macrophages assessed as reduction in viable colony forming unit at 3 ug/ml measured upto 4 days post treatment; assay type: functional
# How it was run: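 THP-1 cells in RPMI with 10% FBS, differentiated with 20 ng/mL PMA for 48 h at 37 °C; infected at MOI 1:2 for 2 h under 5% CO2; washed, 200 μg/mL amikacin for 1 h, washed; drug medium renewed daily; lysed in 1% Triton X100 at 0, 48, 96 h and plated for CFU; triplicates, two independent experiments.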
# [12] = tested on: Mycobacteroides abscessus; test: Antibacterial activity against Mycobacterium abscessus CIP_OK4-10 harboring MAB_4508 g925c/A309P mutant after 3 to 5 days by two fold serial dilution method; assay type: functional; how it was run: as §1
# [13] = tested on: Mycobacteroides abscessus; test: Antibacterial activity against Mycobacterium abscessus CIP_PIPD1 harboring MAB_4508 g925c/A309P mutant after 3 to 5 days by two fold serial dilution method; assay type: functional; how it was run: as §1
# [14] = tested on: Mycobacteroides abscessus; test: Antibacterial activity against Mycobacterium abscessus CIP104536 smooth variant harboring pMV261 MAB_4508_A309P mutant at 0.5 to 1 ug/ml after 3 days; assay type: functional
# How it was run: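 M. abscessus overexpressing wild-type or A309P MAB_4508 from pMV261 plated on 7H10 agar with 10% OADC containing drug; plates incubated at 30 °C for 3 days before growth inspection.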
# [15] = tested on: Mycobacteroides abscessus; test: Inhibition of MmpL3 A309P mutant in Mycobacterium abscessus CIP104536 smooth variant harboring pMV261 MAB_4508_A309P mutant assessed as reduction in trehalose monomycolate transport at 6.2 ug/ml preincubated for 1 hr followed by [14C]acetic acid addition measured after 2 hrs by TLC based autoradiography analysis
# How it was run: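 Exponential cultures in 7H9 with OADC exposed to increasing drug concentrations for 1 h at 37 °C with agitation, then labelled with 1 μCi/mL [14C]acetate (56 mCi/mmol) for 2 h; apolar lipids (TMM, TDM) run on TLC in chloroform/methanol/water 40:8:1; MAME and arabinogalactan-bound mycolates in petroleum ether/acetone 95:5; autoradiography.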
# Cytochrome P450 1A2 = target: T1, Cytochrome P450 1A2 (Homo sapiens, UniProt P05177); test: Inhibition of CYP1A2 in human liver microsomes preincubated for 5 mins followed by NADPH addition measured after 10 mins by LC-MS/MS analysis; assay type: ADME
# T1 sequence (P05177 whole entry): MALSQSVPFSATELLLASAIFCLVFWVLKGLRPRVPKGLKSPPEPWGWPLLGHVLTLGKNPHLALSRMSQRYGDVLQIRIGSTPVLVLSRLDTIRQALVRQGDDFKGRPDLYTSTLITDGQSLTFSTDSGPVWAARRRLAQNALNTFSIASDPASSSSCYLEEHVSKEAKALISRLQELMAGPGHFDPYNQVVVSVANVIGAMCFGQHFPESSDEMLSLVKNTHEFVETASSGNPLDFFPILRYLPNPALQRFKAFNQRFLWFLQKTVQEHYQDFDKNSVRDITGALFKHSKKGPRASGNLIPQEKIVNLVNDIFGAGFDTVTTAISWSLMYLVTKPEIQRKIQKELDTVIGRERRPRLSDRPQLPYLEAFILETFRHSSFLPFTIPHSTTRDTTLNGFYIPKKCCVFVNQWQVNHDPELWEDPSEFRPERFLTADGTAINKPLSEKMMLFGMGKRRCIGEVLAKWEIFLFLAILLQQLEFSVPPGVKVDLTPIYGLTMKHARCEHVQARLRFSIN
# [16] = Protein binding in rat plasma at 5 uM after 10 mins by LC-MS/MS analysis; assay type: ADME, cell-free; settings: read-out: PPB (converted)
# How it was run: (§2)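 Ultracentrifugation method: 5 μM compound in mouse or rat plasma (from DMSO stock), 10 min at 37 °C; total concentration from incubated plasma, unbound from middle-layer supernatant after 200000g for 4.5 h; niflumic acid internal standard, acetonitrile, filtered, LC-MS/MS.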
# [17] = Protein binding in mouse plasma at 5 uM after 10 mins by LC-MS/MS analysis; assay type: ADME, cell-free; settings: read-out: PPB (converted); how it was run: as §2
# Cytochrome P450 2D6 = Cytochrome P450 2D6 (Homo sapiens, UniProt P10635); test: Inhibition of CYP2D6 in human liver microsomes preincubated for 5 mins followed by NADPH addition measured after 10 mins by LC-MS/MS analysis; assay type: ADME
# Liver = test: Intrinsic clearance in rat liver microsomes at 0.5 uM in presence of NADPH by LC-MS/MS analysis; assay type: ADME, microsome
# How it was run: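 Compound (0.5 μM) incubated with mouse or rat liver microsomes plus NADPH regenerating system; aliquots every 3 min over 30 min analysed for parent by LC-MS/MS; monoexponential decay rate normalized to microsomal protein, expressed as mL/min/g liver.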
# Salmonella typhimurium = test: Mutagenicity in Salmonella typhimurium TA98 assessed as increase in revertant colonies at 0.24 to 500 ug/well after 72 hrs by Ames test relative to control; assay type: toxicity; settings: salmonella enterica subsp. enterica serovar typhimurium
# How it was run: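 Reverse mutation at histidine locus in S. typhimurium TA98 (frameshift) and TA100 (base-pair substitution), with and without S9; 0.24−500 μg/well; 37 ± 2 °C for 72 h, triplicates; DMSO vehicle; sodium azide, 2-nitrofluorene, 2-aminoanthracene positive controls; positive if revertants rise ≥2-fold over negative control dose-dependently.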
# Sequence of Cytochrome P450 2D6 (P10635 whole entry): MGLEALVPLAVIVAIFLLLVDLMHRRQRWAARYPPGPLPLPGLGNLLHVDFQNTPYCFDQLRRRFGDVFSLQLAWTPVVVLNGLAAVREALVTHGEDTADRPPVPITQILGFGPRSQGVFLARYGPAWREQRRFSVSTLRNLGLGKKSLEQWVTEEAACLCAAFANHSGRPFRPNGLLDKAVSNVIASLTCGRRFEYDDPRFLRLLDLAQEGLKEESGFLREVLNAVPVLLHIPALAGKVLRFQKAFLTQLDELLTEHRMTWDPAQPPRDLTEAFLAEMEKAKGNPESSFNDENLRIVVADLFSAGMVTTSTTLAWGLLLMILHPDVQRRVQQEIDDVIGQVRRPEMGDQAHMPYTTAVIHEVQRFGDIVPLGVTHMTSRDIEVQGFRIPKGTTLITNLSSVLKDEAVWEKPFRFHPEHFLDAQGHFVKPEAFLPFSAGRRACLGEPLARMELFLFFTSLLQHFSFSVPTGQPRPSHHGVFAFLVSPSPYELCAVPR
smiles,measurement,setting,value
O=C(NC1CCCCCC1)c1cc2c(Cl)cc(Cl)cc2[nH]1,selectivity ratio,[1],64 to 128
same,MIC,[2],0.125 µg/mL
same,MIC,[3],0.125 µg/mL
same,MIC,[4],0.125 µg/mL
same,MIC,[5],0.125 µg/mL
same,MIC,[6],0.125 µg/mL
same,MIC,[7],0.125 µg/mL
same,MIC,[8],0.125 µg/mL
same,MIC,[9],0.125 µg/mL
same,MIC,[10],0.25 µg/mL
same,Activity,[11],Active
same,MIC,[12],32 µg/mL
same,MIC,[13],32 µg/mL
same,Activity,[14],inactive
same,inhibition,[15],Active
same,IC50,Cytochrome P450 1A2,≤ 20 µM
same,"fraction unbound at 10 min, 5 µM",[16],0.008
same,"fraction unbound at 10 min, 5 µM",[17],0.011
same,IC50,Cytochrome P450 2D6,≤ 20 µM
same,CLH,Liver,6.3 mL/min/g
same,fold change (FC),Salmonella typhimurium,< 2
